Test results taken from ChEMBL document CHEMBL1122866, “3-Phenyl-1-indanamines. Potential antidepressant activity and potent inhibition of dopamine, norepinephrine, and serotonin uptake” (J Med Chem, 1985).

Experiments:
Format in all cases: functional
[1] = molecular target: Norepinephrine transporter (Rattus norvegicus, UniProt Q9WTR4); test: Inhibition of noradrenaline uptake in rat synaptosomal fraction
Method in brief: (§1)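 Synaptosomal uptake of DA, NE or 5-HT measured. The IC50 is in nM and is the mean of at least two determinations, each using five test concentrations in triplicate.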

Mus musculus [2] = organism: Mus musculus; test: Antagonistic activity against tetrabenazine-induced ptosis in mice.
Method in brief: (§2)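 Mice dosed intraperitoneally; the result is reported as the ED50 in μmol/kg with a range in parentheses. Test compounds are racemates of >95% isomeric purity by TLC.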

[3] = molecular target: Sodium-dependent dopamine transporter (Rattus norvegicus, UniProt P23977); test: Inhibition of dopamine uptake in rat synaptosomal fraction
[4] = molecular target: Sodium-dependent serotonin transporter (Rattus norvegicus, UniProt P31652); test: Inhibition of 5-HT uptake in rat synaptosomal fraction; method in brief: as §1
Mus musculus [5] = organism: Mus musculus; test: Antagonistic activity against 5-HTP induced potentiation in mice; method in brief: as §2

Norepinephrine transporter, sequence (Q9WTR4 whole entry): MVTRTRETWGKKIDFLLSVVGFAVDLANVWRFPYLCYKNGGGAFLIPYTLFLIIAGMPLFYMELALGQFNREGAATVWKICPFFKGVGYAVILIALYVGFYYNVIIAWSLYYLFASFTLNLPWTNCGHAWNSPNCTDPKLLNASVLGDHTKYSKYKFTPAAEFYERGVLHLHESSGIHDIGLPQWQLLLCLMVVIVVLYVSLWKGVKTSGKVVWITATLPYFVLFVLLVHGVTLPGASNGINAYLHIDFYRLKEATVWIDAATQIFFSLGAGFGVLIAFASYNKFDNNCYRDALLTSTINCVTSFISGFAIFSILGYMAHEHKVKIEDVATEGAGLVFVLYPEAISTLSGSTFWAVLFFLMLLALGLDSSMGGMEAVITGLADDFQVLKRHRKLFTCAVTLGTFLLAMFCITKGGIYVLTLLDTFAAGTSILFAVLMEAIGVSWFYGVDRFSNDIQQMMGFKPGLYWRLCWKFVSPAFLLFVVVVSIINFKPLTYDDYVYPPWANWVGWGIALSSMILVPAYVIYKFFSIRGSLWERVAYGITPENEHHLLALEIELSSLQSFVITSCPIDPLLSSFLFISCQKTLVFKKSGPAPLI
Sodium-dependent dopamine transporter, sequence (P23977 whole entry): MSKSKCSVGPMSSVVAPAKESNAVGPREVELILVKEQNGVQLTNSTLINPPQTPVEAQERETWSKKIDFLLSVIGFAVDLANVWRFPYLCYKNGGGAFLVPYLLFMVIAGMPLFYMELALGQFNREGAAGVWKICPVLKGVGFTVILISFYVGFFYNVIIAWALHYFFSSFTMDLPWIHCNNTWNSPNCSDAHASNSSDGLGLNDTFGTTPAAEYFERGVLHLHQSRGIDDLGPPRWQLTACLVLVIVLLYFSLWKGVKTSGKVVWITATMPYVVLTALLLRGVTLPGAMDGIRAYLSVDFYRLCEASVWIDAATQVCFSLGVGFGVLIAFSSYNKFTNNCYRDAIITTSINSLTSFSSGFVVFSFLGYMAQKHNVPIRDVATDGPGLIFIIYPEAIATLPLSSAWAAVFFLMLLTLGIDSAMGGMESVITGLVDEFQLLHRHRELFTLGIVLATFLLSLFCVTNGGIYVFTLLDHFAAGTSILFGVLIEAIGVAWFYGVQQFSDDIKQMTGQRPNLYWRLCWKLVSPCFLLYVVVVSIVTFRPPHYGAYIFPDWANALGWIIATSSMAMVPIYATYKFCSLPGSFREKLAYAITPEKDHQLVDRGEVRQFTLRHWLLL
Sodium-dependent serotonin transporter, sequence (P31652 whole entry): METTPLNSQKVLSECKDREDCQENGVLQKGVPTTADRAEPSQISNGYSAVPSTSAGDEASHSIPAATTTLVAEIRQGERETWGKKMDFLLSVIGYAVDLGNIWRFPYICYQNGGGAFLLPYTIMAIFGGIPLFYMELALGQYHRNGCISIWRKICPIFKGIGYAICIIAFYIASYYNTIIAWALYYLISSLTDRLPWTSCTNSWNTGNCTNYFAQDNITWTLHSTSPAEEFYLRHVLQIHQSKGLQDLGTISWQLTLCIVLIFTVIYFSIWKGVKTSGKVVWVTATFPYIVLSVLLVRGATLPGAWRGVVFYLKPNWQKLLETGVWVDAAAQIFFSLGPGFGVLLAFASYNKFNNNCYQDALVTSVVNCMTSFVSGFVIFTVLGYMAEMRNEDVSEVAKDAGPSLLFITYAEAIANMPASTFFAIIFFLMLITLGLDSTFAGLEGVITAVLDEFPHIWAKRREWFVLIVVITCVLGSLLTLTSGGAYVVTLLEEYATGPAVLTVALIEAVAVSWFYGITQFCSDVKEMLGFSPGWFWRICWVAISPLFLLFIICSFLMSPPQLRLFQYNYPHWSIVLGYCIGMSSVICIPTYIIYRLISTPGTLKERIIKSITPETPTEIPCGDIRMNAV

SMILES | IC50 [1] | ED50 (Mus musculus [2]) | IC50 [3] | IC50 [4] | ED50 (Mus musculus [2]; Mus musculus, read-out: ED50) | ED50 (Mus musculus [5])
CN(C)C1CC(c2ccc(F)cc2)c2ccc(F)cc21 (stereo unspecified) | 90 nM | >147 µmol/kg | – | – | – | –
CN(C)C1CC(c2ccc(Cl)c(Cl)c2)c2ccccc21 (stereo unspecified) | 24 nM | – | 28 nM | 0.64 nM | – | –
CNC1CC(c2ccc(Cl)cc2)c2ccccc21 (stereo unspecified) | 0.51 nM | >155 µmol/kg | 5.6 nM | 4 nM | – | –
CN(C)C1CC(c2ccc(F)c(F)c2)c2ccccc21 (stereo unspecified) [listing 1 of 2 here] | 29 nM | 13 µmol/kg | 180 nM | 1.3 nM | – | –
Clc1ccc(C2CC(NCCc3ccccc3)c3ccccc32)cc1Cl (stereo unspecified) | – | >85 µmol/kg | – | – | – | –
Cl.Clc1ccc(C2CC(NCCc3ccccc3)c3ccccc32)cc1Cl (stereo unspecified) | – | 33 µmol/kg | – | – | – | –
CN(C)C1CC(c2ccc(F)c(F)c2)c2ccccc21 (stereo unspecified) [listing 2 of 2 here] | 62 nM | – | 250 nM | 20 nM | 7.1 µmol/kg | –
CN(C)C1CC(c2ccc(Cl)c(Cl)c2)c2ccccc21.Cl (stereo unspecified) | 2.4 nM | – | – | – | – | –
CNC1CC(c2ccc(Cl)cc2)c2ccccc21.Cl (stereo unspecified) | 24 nM | 376 µmol/kg | 120 nM | 0.65 nM | – | –
CN(C)C1CC(c2ccc(F)cc2)c2ccc(F)cc21.Cl (stereo unspecified) | 350 nM | 28 µmol/kg | 620 nM | 18 nM | – | –
CN1CCN(C2CC(c3ccc(Cl)c(Cl)c3)c3ccccc32)CC1 (single isomer, unassigned; (+)-101) | – | >91 µmol/kg | 340 nM | – | – | –
CN1CCN(C2CC(c3ccc(Cl)c(Cl)c3)c3ccccc32)CC1 (single isomer, unassigned; (+)-102) | – | – | 1700 nM | – | – | –
CN(C)C1CC(c2ccccc2)c2ccccc21.Cl (stereo in doubt; 31) | 130 nM | 17 µmol/kg | 600 nM | 150 nM | – | –
CNC1CC(c2ccc(F)cc2)c2ccccc21.Cl (stereo in doubt; 32) | 2.9 nM | 19 µmol/kg | – | 76 nM | – | –
CN(C)C1CC(c2ccc(F)cc2)c2ccccc21.Cl (stereo in doubt; 33) | 100 nM | 7.8 µmol/kg | 320 nM | 33 nM | – | –
CN(C)C1CC(c2ccc(Cl)cc2)c2ccccc21 (stereo in doubt; 35) | 23 nM | 56 µmol/kg | 140 nM | 0.64 nM | – | –
CNC1CC(c2ccc(Br)cc2)c2ccccc21 (stereo in doubt; 36) | 0.3 nM | – | 2.5 nM | 0.28 nM | 47 µmol/kg | –
CN(C)C1CC(c2ccc(Br)cc2)c2ccccc21 (stereo in doubt; 37) | 28 nM | 9.8 µmol/kg | 54 nM | 0.04 nM | – | –
CNC1CC(c2cccc(Cl)c2)c2ccccc21.Cl (stereo in doubt; 39) | 0.12 nM | 45 µmol/kg | 14 nM | 41 nM | – | –
CN(C)C1CC(c2cccc(Cl)c2)c2ccccc21.Cl (stereo in doubt; 40) | 15 nM | 10 µmol/kg | 71 nM | 36 nM | – | –
CNC1CC(c2ccc(F)c(F)c2)c2ccccc21.Cl (stereo in doubt; 41) | 1.6 nM | 58 µmol/kg | 21 nM | 49 nM | – | –
CNC1CC(c2ccc(F)c(Cl)c2)c2ccccc21.Cl (stereo in doubt; 43) | – | 12 µmol/kg | – | – | – | –
CN(C)C1CC(c2ccc(F)c(Cl)c2)c2ccccc21.Cl (stereo in doubt; 44) | – | 4.5 µmol/kg | – | – | – | –

SMILES | IC50 [1] | ED50 (Mus musculus [2]) | IC50 [3] | IC50 [4] | ED50 (Mus musculus [2]; Mus musculus, read-out: ED50) | ED50 (Mus musculus [5])
CNC1CC(c2ccc(Cl)cc2Cl)c2ccccc21.Cl (stereo in doubt; 48) | 15 nM | 19 µmol/kg | 510 nM | 0.91 nM | – | –
CN(C)C1CC(c2ccc(Cl)cc2Cl)c2ccccc21.Cl (stereo in doubt; 49) | 90 nM | 23 µmol/kg | 2000 nM | 0.58 nM | – | –
CNC1CC(c2ccc(Cl)c(Cl)c2)c2ccc(F)cc21.Cl (stereo in doubt; 50) | 0.71 nM | 33 µmol/kg | 0.12 nM | 2.3 nM | – | –
CN(C)C1CC(c2ccc(Cl)c(Cl)c2)c2ccc(F)cc21 (stereo in doubt; 51) | 21 nM | – | 12 nM | 1.1 nM | > 111 µmol/kg | –
CN(C)C1CC(c2ccc(F)cc2)c2ccc(C(F)(F)F)cc21 (stereo in doubt; 57) | 85 nM | – | 240 nM | 43 nM | 116 µmol/kg | –
CN(C)C1CC(c2ccccc2)c2ccccc21.Cl (stereo in doubt; 59) | 41 nM | >143 µmol/kg | – | – | – | –
CNC1CC(c2ccc(F)cc2)c2ccccc21.Cl (stereo in doubt; 60) | 120 nM | 79 µmol/kg | – | 21 nM | – | –
CN(C)C1CC(c2ccc(F)cc2)c2ccccc21.Cl (stereo in doubt; 61) | 24 nM | 24 µmol/kg | – | 6.2 nM | – | –
CN(C)C1CC(c2ccc(Cl)cc2)c2ccccc21 (stereo in doubt; 63) | 4.4 nM | – | 190 nM | 0.34 nM | 43 µmol/kg | –
CNC1CC(c2ccc(Br)cc2)c2ccccc21.Cl (stereo in doubt; 64) | 8.8 nM | 29 µmol/kg | 67 nM | 0.16 nM | – | –
CN(C)C1CC(c2ccc(Br)cc2)c2ccccc21 (stereo in doubt; 65) | 4.3 nM | 2.3 µmol/kg | 83 nM | 0.14 nM | – | –
CNC1CC(c2cccc(Cl)c2)c2ccccc21.Cl (stereo in doubt; 66) | 19 nM | 119 µmol/kg | 220 nM | 6.8 nM | – | –
CNC1CC(c2ccc(F)c(Cl)c2)c2ccccc21.Cl (stereo in doubt; 70) | – | 32 µmol/kg | – | – | – | –
CN(C)C1CC(c2ccc(F)c(Cl)c2)c2ccccc21.Cl (stereo in doubt; 71) | – | 13 µmol/kg | – | – | – | –
CN(C)C1CC(c2ccc(Cl)cc2Cl)c2ccccc21 (stereo in doubt; 75) | 34 nM | – | – | – | 23 µmol/kg | –
CNC1CC(c2ccc(Cl)c(Cl)c2)c2ccc(F)cc21 (stereo in doubt; 76) | – | – | – | – | – | 15 µmol/kg
CN(C)C1CC(c2ccc(Cl)c(Cl)c2)c2ccc(F)cc21 (stereo in doubt; 77) [listing 1 of 2 here] | 3.7 nM | – | 31 nM | 2.5 nM | – | –
CN(C)C1CC(c2ccc(Cl)c(Cl)c2)c2ccc(F)cc21 (stereo in doubt; 77) [listing 2 of 2 here] | – | – | – | – | – | 29 µmol/kg
CN(C)C1CC(c2ccc(F)cc2)c2ccc(C(F)(F)F)cc21.Cl (stereo in doubt; 82) | 350 nM | >111 µmol/kg | – | – | – | –
CN(C)C1CC(c2ccc(F)cc2)c2ccc(C(F)(F)F)cc21 (stereo in doubt; 82) | – | – | – | – | – | 101 µmol/kg
CCNC1CC(c2ccc(Cl)c(Cl)c2)c2ccccc21.Cl (stereo in doubt; 83) | 0.32 nM | – | 1.5 nM | 2.3 nM | – | –
CCNC1CC(c2ccc(Cl)c(Cl)c2)c2ccccc21 (stereo in doubt; 83) | – | – | – | – | – | 26 µmol/kg
CCNC1CC(c2ccc(Cl)c(Cl)c2)c2ccccc21.Cl (stereo in doubt; 84) | 49 nM | – | – | 1.6 nM | – | –

SMILES | IC50 [1] | ED50 (Mus musculus [2]) | IC50 [3] | IC50 [4] | ED50 (Mus musculus [2]; Mus musculus, read-out: ED50) | ED50 (Mus musculus [5])
CCNC1CC(c2ccc(Cl)c(Cl)c2)c2ccccc21 (stereo in doubt; 84) | – | – | – | – | – | 26 µmol/kg
CCN(CC)C1CC(c2ccc(Cl)c(Cl)c2)c2ccccc21 (stereo in doubt; 85) | – | – | – | – | – | 19 µmol/kg
CCN(CC)C1CC(c2ccc(Cl)c(Cl)c2)c2ccccc21.Cl (stereo in doubt; 86) | 13 nM | >108 µmol/kg | – | – | – | –
CCN(CC)C1CC(c2ccc(Cl)c(Cl)c2)c2ccccc21 (stereo in doubt; 86) | – | – | – | – | – | 204 µmol/kg
CCCNC1CC(c2ccc(Cl)c(Cl)c2)c2ccccc21 (stereo in doubt; 87) | – | – | – | – | – | 87 µmol/kg
CCCNC1CC(c2ccc(Cl)c(Cl)c2)c2ccccc21 (stereo in doubt; 88) [listing 1 of 2 here] | – | – | – | – | > 112 µmol/kg | –
CCCNC1CC(c2ccc(Cl)c(Cl)c2)c2ccccc21 (stereo in doubt; 88) [listing 2 of 2 here] | – | – | – | – | – | > 112 µmol/kg
CCCN(CCC)C1CC(c2ccc(Cl)c(Cl)c2)c2ccccc21 (stereo in doubt; 89) | – | – | – | – | – | > 100 µmol/kg
CCCN(CCC)C1CC(c2ccc(Cl)c(Cl)c2)c2ccccc21.Cl (stereo in doubt; 90) | – | >100 µmol/kg | 180 nM | – | – | –
CCCN(CCC)C1CC(c2ccc(Cl)c(Cl)c2)c2ccccc21 (stereo in doubt; 90) | – | – | – | – | – | > 100 µmol/kg
Clc1ccc(C2CC(NCc3ccccc3)c3ccccc32)cc1Cl (stereo in doubt; 93) | – | – | – | – | – | 47 µmol/kg
Clc1ccc(C2CC(NCc3ccccc3)c3ccccc32)cc1Cl (stereo in doubt; 94) | – | – | – | – | – | 207 µmol/kg
Clc1ccc(C2CC(N3CCCC3)c3ccccc32)cc1Cl (stereo in doubt; 97) [listing 1 of 2 here] | – | – | 320 nM | – | > 108 µmol/kg | –
Clc1ccc(C2CC(N3CCCC3)c3ccccc32)cc1Cl (stereo in doubt; 97) [listing 2 of 2 here] | – | – | – | – | – | > 108 µmol/kg
Clc1ccc(C2CC(N3CCCC3)c3ccccc32)cc1Cl (stereo in doubt; 98) [listing 1 of 2 here] | 27 nM | – | 32 nM | 3.1 nM | – | –
Clc1ccc(C2CC(N3CCCC3)c3ccccc32)cc1Cl (stereo in doubt; 98) [listing 2 of 2 here] | – | – | – | – | – | 161 µmol/kg
Clc1ccc(C2CC(N3CCCCC3)c3ccccc32)cc1Cl (stereo in doubt; 99) [listing 1 of 2 here] | – | – | 720 nM | – | – | –
Clc1ccc(C2CC(N3CCCCC3)c3ccccc32)cc1Cl (stereo in doubt; 99) [listing 2 of 2 here] | – | – | – | – | – | > 209 µmol/kg
Clc1ccc(C2CC(N3CCCCC3)c3ccccc32)cc1Cl (stereo in doubt; 100) | – | – | – | – | – | > 209 µmol/kg
CN1CCN(C2CC(c3ccc(Cl)c(Cl)c3)c3ccccc32)CC1 (stereo in doubt; 102) | – | – | – | – | – | > 89 µmol/kg
CN1CCN(C2CC(c3ccc(Cl)c(Cl)c3)c3ccccc32)CC1 (stereo in doubt; (-)-102) | – | – | – | – | – | > 89 µmol/kg
